Screening results: PubChem, The Scripps Research Institute Molecular Screening Center
Most compounds without a hit are left out; they make up all but 1.9% or so of the library.
M5 ag: CHRM5 agonism in calcium assay | P08912 | CHO-K1 hM5 cells, Fluo-8 calcium fluorescence; 0% DMSO wells, 100% maximal acetylcholine response | activation, % at 3 µM | actives 0.19% (n = 360,000) | AID 624037;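 active means activation above the run's mean over test compounds plus 3 SD, cut at about 23% in these data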;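 further: signal is peak over basal fluorescence ratio across the kinetic read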
Target sequence (P08912 whole entry, looked up): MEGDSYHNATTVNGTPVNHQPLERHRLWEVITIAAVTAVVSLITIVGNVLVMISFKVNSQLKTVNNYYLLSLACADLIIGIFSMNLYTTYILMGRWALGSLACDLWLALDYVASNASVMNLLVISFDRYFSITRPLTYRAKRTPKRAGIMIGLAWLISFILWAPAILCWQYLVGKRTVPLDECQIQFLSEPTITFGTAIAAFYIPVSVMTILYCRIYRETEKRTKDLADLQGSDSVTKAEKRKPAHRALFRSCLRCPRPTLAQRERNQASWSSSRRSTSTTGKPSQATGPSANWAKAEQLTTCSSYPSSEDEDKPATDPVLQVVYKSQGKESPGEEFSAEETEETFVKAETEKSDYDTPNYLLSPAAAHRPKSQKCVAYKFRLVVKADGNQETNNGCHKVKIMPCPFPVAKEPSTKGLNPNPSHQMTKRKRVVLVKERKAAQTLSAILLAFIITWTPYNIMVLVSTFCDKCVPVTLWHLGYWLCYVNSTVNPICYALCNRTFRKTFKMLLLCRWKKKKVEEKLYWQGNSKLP
CHRM5 PAM: CHRM5 positive allosteric modulation; P08912; CHO-K1 hM5, Fluo-8 calcium, ACh EC20 PAM; 0% = ACh EC20, 100% = ACh EC100; activation, % at 3 µM; actives 0.3% (n = 360,000); AID 624038;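 active means activation above the run cutoff, the mean activation of all test compounds plus 3 SD, cut at about 18% in these data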
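Replicates: One well per compound, no replicates | System: Human M5 receptor in CHO-K1 cells | Benchmarks: Low control EC20 acetylcholine (0%), high control EC100 acetylcholine (100%) | Probe or stimulus: Acetylcholine, EC20 level | Times: Fluo-8 loading 80 min at 37 °C plus 30 min room temperature | Signal: Intracellular calcium via Fluo-8 fluorescence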
CHRM4 PAM: CHRM4 positive allosteric modulation; P08173; CHO-K1 hM4/Gqi5, Fluo-8 calcium fluorescence, ACh EC20; 0% = ACh EC20, 100% = maximal ACh; activation, % at 3 µM; actives 0.4% (n = 360,000); AID 624126;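 active means activation above its plate's cutoff, the mean activation of sample wells plus 3 SD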
M5 antag: blocks acetylcholine activation of human M5 receptor; AID 624040; inhibition, % at 3 µM; CHO-hM5 cells, Fluo-8 calcium fluorescence, ACh EC80; actives 0.59% (n = 360,000); P08912;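 active means inhibition above a per-plate cutoff, the mean of that plate's test compounds plus 3 SD, cut at about 27% in these data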;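 further: 0% = acetylcholine EC80 with DMSO and 100% = DMSO without agonist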
M4 ag: CHRM4 agonism in calcium assay. P08173. CHO-K1 hM4/Gqi5, Fluo-8 calcium fluorescence; vehicle 0%, full acetylcholine response 100%. activation, % at 3 µM. actives 0.14% (n = 360,000). AID 624127;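 active means activation above the run mean over all test wells plus 3 SD, cut at about 32% in these data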;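 further: peak over basal fluorescence ratio per well then scaled between controls; 0% = DMSO wells and 100% = acetylcholine at EC100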
CHRM4 antagonist: CHRM4 antagonism in calcium assay | P08173 | CHO-hM4 cells, ACh EC80, Fluo-8 calcium fluorescence | inhibition, % at 3 µM | actives 0.73% (n = 360,000);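 active means inhibition above its plate's cutoff, the mean inhibition of sample wells plus 3 SD, cut at about 27% in these data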;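 further: 0% = acetylcholine EC80 with DMSO and 100% = DMSO without agonist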
Starred values were filed as active, the others as inactive; ! = a repeat was not active.

SMILES	M5 ag	CHRM5 PAM	CHRM4 PAM	M5 antag	M4 ag	CHRM4 antagonist
CCOC(=O)c1c(S(=O)(=O)NCC(=O)Nc2ccc(F)cc2F)c(C)n(C)c1C	-1.5	13.0	17.9*	-12.6	0.3	-7.5
COc1ccc(CCC(C)N2CCC(Oc3ccc(C(=O)N4CCCC4)cc3)CC2)cc1 (stereo unspecified)	-4.5	-34.1	-14.9	1.5	3.7	42.0*
CCS(=O)(=O)Nc1cccc(-c2cn3c(n2)SCC3)c1	-2.3	0.9	1.2	-4.5	0.8	-0.9
COc1ccc(C2C(C(=O)NCc3ccco3)CCC(=O)N2c2ccc(OC)cc2)cc1 (stereo unspecified)	-4.3	46.0*	4.0	3.2	0.3	-5.1
CN(C)c1ccc(/C=C(/C#N)C(=O)Nc2nc3c(s2)CCN(Cc2ccccc2)C3)cc1	48.8*	-27.6	-4.7	24.3	13.7	8.8
CCCc1cc(=O)n2[nH]c(NC(=O)c3ccco3)nc2n1	-0.3	3.5	14.5*	0.4	0.2	-24.1
CC(C)n1cc(/C(N)=N/O)c(=O)n(Cc2ccccc2)c1=O	4.4	38.5*	13.1*	15.8	5.8	21.6
O=C(CN1CCCC1)N1c2ccccc2C=Cc2ccccc21	-13.7	-33.5	-21.8	49.5*	0.9	51.0*
Cn1c(N)c(C(=O)COC(=O)Cc2ccsc2)c(=O)n(C)c1=O	0.1	6.6	22.4*	-4.3	2.8	3.1
O=C1CSC(c2ccccc2)N1c1ccc([N+](=O)[O-])cc1 (stereo unspecified)	-22.4	-15.3	-14.3	19.2	0.0	33.3*
CCOC(=O)c1ccc(N)cc1	-0.2	-1.6	-9.5	-4.5	0.0	1.6
CN(C)c1ccc(/C=C/C(=O)c2ccc(O)cc2)cc1	228.9*	-40.1	-11.6	49.9*	51.4*	23.6
O=C(Nc1cccc(NC(=O)c2ccccc2Cl)c1)c1ccco1	-0.6	-2.4	-0.3	-2.0	8.2	-9.0
O=C(NCc1ccc(F)cc1)C1CCCN(S(=O)(=O)c2cccc3nonc23)C1 (stereo unspecified)	2.9	20.2*	6.9	-26.1	3.5	-13.5
CC(C)c1[nH]nc2c1C1(CCN(Cc3ccccc3)CC1)C(C#N)=C(N)O2	-2.9	1.1	14.2	1.6	3.2	32.2*
N=c1sc2ccccc2n1-c1ccccc1	-0.4	-12.8	-22.8	27.2*	13.9	22.2
O=C(OCc1nnc(-c2ccccc2)o1)C1CC(=O)N(CCc2ccccc2)C1 (stereo unspecified)	4.4	1.7	25.2*	3.6	3.6	-10.5
O=C(c1ccco1)N1CCN(Cc2cccc([N+](=O)[O-])c2)CC1	-4.7	-1.7	-3.8	-0.5	1.3	-0.7
Cc1cc2c3c([nH]c2cc1S(=O)(=O)NCc1ccc(CN2CCCCCC2)o1)CCCC3=O	-10.8	-2.8	-27.3	0.9	0.3	68.2*
Cn1ccnc1C1CCCCN1Cc1nc(-c2ccc3c(c2)OCO3)no1 (stereo unspecified)	-20.6	-26.3	-25.1	14.9	-0.6	26.6*
CN(C(=O)CN1C(=O)S/C(=C\c2ccccc2)C1=O)C1CCS(=O)(=O)C1 (stereo unspecified)	0.3	3.6	5.6	-1.4	0.8	-0.9
CN1CCCC1CCOC(C)(c1ccccc1)c1ccc(Cl)cc1 (stereo unspecified)	2.5	-18.3	-17.9	98.5*	14.5	97.6*
CCOC(=O)c1c(N2C(=O)Nc3ccccc3N2O)n[nH]c1-c1cccc(OC)c1	-2.3	3.5	-2.4	-7.5	0.3	-2.4
CC(C)Cn1c(=O)c(C(=O)Nc2ccccc2S(N)(=O)=O)c(O)c2ccccc21	1.4	15.2	15.7	-7.7	-0.2	-0.3
COC(=O)c1ccc(S(=O)(=O)N2CCN(CCO)CC2)n1C	5.5	25.0*	17.1	1.4	1.3	-3.3
SMILES	M5 ag	CHRM5 PAM	CHRM4 PAM	M5 antag	M4 ag	CHRM4 antagonist
CCN(CC(=O)Nc1c(F)cccc1F)C(=O)c1cccn1C	0.2	8.6	5.9	-14.2	0.7	-7.0
Cc1ccc(NC(=O)c2ccccc2NS(=O)(=O)c2ccc(F)cc2)cc1S(=O)(=O)N1CCCCC1	6.0	-18.0	-10.4	35.1*	10.5	9.1
CNC(=O)C(C)N1c2cccc3cccc(c23)S1(=O)=O (stereo unspecified)	0.2	-2.3	-3.0	-2.1	1.3	-5.5
Cc1cn([C@@H](CCCCNC(=O)OC(C)(C)C)C(=O)NCCCCCCCCCCC(=O)N2CCN(C(=O)OC(C)(C)C)CC2)nn1	0.0	-40.0	-16.5	19.2	28.2	40.1*
CCc1ccc2nc(NC(=O)CN3C(=O)NC4(CCCC4)C3=O)sc2c1	5.5	6.8	18.0	-4.9	1.4	-2.9
CC1(C)CC(=O)c2cc(C(=O)N3CCCC(C)(C)C3)c(=O)n(-c3ccccc3)c2C1	2.8	0.2	-0.1	4.7	1.4	1.6
Cc1ccc(N=N/C(=C\O)C(=O)c2ccc(Cl)cc2)cc1	-0.1	9.6	15.5	-6.7	0.1	-8.1
CC(C)[N+](C)(C)CC(O)CN(c1ccccc1)c1ccccc1 (stereo unspecified)	-17.4	-34.6	-21.8	27.4*	0.0	17.3
CCOC(=O)c1c(S(=O)(=O)NCC(=O)Nc2cc(C)ccc2C)c(C)n(C)c1C	-5.1	-5.1	-2.8	15.9	-0.7	9.2
COC(=O)c1ccc2nc(-c3ccco3)c(Cc3ccccc3C(F)(F)F)n2c1	2.3	10.2	14.4	-8.7	-1.9	-14.6
COc1ccc2c(/C=N/NS(=O)(=O)c3ccc(C)cc3)c[nH]c2c1	0.6	6.9	1.6	-8.4	1.4	5.4
COc1ccccc1OCC(O)CN1CCN(CC(=O)Nc2c(C)cccc2C)CC1 (stereo unspecified)	1.1	5.3	-1.6	-2.3	2.3	28.3*!
Cc1cccc(N2C(=O)c3cccc4c(N)ccc(c34)C2=O)c1	379.9*	-30.5	-18.1	50.9*	103.8*	29.2*
O=C(O)CSc1nnc(-c2ccc(Cl)cc2Cl)n1-c1ccccc1	0.0	-2.6	-1.1	5.5	0.7	2.3
CCOc1ccccc1NC(=O)c1cc(C(=O)Nc2ccccc2OCC)cc(N2C(=O)CCC2=O)c1	-1.3	-16.8	-8.7	29.1*	8.6	3.1
COc1cccc(C(=O)Nc2nc(-c3ccccc3)c(-c3ccccc3)o2)c1	-0.4	-2.3	-0.5	1.5	-0.3	-6.3
CCOC(=O)N1CCN(c2ncnc3c2[nH]c2ccc(F)cc23)CC1	-1.1	-36.9	-10.4	1.3	11.9	9.2
OCCCNc1ncnc2c1[nH]c1ccccc12	-0.8	-0.4	-1.7	9.4	0.4	0.1
